According to ChEMBL document CHEMBL4513216, “Probing the Open Global Health Chemical Diversity Library for Multistage-Active Starting Points for Next-Generation Antimalarials” (ACS Infect Dis, 2020):

Test: Toxicity liver stage against HepG2, at 10uM
Format: cell-based
Parameters: test concentration 10 uM, cell line HepG2-A16-CD81EGFP
Details: human, HepG2-A16-CD81EGFP cells; read-out: INHIBITION
In short: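 Uninfected HepG2-A16-CD81EGFP cells, 3 × 10^3 per well, 1536-well, plated on prespotted compound at 10 μM final, parasite-free screening media added to match infected plates; puromycin 10 μM positive, DMSO 0.5% negative; run in parallel with 48 h PbLuc assay at 37 °C, 5% CO2; viability by CellTiter-Glo luminescence, normalized to controls.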

| SMILES | cytotoxicity at 10 µM [%] |
| --- | --- |
| CC[C@H]1CN2CC[C@H]1C[C@@H]2CNCc1ccc(N(C)C)cc1 | -5.66 |
| CC1=C[C@@H](CN2CCC(O)CC2)[C@H](C(C)C)C[C@H]1Cc1nnc(C)o1 | 0.788 |
| COCCNc1c(-c2ccc(Cl)cc2)c(=O)c1=O | -1.99 |
| CN(C)C(=O)CN1CCC2(CC1)CC(=O)c1c(ccc3ccccc13)O2 | 3.28 |
| O=S1(=O)c2cccnc2OC(Cc2ccccc2)CN1CC1CC1 (stereo unspecified) | -2.46 |
| CN1C(=O)C2(CC(=O)Nc3c2cnn3C(C)(C)C)c2ccccc21 (stereo unspecified) | -4.5 |
| Cn1ncc2c1NC(=O)CSC2c1ccc2c(c1)OCO2 (stereo unspecified) | 0.435 |
| Cc1c(C2CC(=O)Nc3c2cnn3C(C)C)cnn1C (stereo unspecified) | -6.72 |
| CCSc1nc(N)c(NC(=O)c2ccc(C)cc2)c(=O)[nH]1 | -57.3 |
| Cc1cc(C(=O)N2CCN(c3nc4c(C)cccc4s3)CC2)no1 | 12.1 |
| COc1ccc(C(=O)NCC(C)(O)CCc2ccccc2)cc1 (stereo unspecified) | -7.39 |
| CCCC(=O)N1CCC2(CC1)COC2 | 1.58 |
| CCC(CC)CN1CCN(CC(=O)Nc2cccc3nsnc23)CC1 | 6.16 |
| CCC(=O)Nc1nnc(CCCOc2ccccc2)s1 | -0.834 |
| COCC(=O)N1C[C@@H](c2cc(O)nc(C)n2)[C@H](c2ccccc2F)C1 | 5.62 |
| O=C(c1cccnc1)N1Cc2ccccc2OCC1Cn1ccnc1 (stereo unspecified) | 1.68 |
| CNC(=O)c1sc2ccccc2c1CC1CCCN1Cc1cnc(C)s1 (stereo unspecified) | 2.59 |
| Cc1noc(C)c1-c1ccnc(C2CCN(C3CCOCC3)CC2)c1 | -28.7 |
| C[C@]1(O)CN(Cc2ncccc2F)CC[C@@H]1Oc1ccccc1 | -21 |
| CN1CCCCC1c1ncc2c(n1)CCN(Cc1ccc(F)cc1)C2 (stereo unspecified) | -17.6 |
| O=C(NCCO)Nc1cnc2cc(Cl)ccc2c1O | -30.2 |
| CC(=O)N1CCN([C@@H]2CC[C@@H](NC(=O)c3ccc(C)nc3)[C@H]2O)CC1 | -3.08 |
| Fc1cccc(Cl)c1CN1CCC(c2n[nH]c3ncccc23)CC1 | -13.7 |

| SMILES | cytotoxicity at 10 µM [%] |
| --- | --- |
| CCc1nnc(S(=O)(=O)Cc2cc(Cl)c3c(c2)OCO3)n1C | -46.3 |
| Cc1cccc(NCc2nc(C)ccc2O)c1 | -3.59 |
| CC(C)Cc1cc(C(=O)N2CCC(N3CCCC3)CC2)cc(O)n1 | 4.64 |
| Cc1ccn(Cc2nc(CC(C)C)no2)c(=O)c1 | 6.21 |
| CCNC(=O)c1ccc(NC2CCOC3(CCCC3)C2)nn1 (stereo unspecified) | -5 |
| Cc1cnc(C(NC(=O)NCc2nc(C3CC3)no2)C2CC2)s1 (stereo unspecified) | 4.34 |
| COCCN(Cc1ccc(C)o1)C(=O)Nc1nnc(C(F)F)s1 | 1.24 |
| CCN1CCN2CCCN(S(=O)(=O)c3cccc(F)c3)C2C1=O (stereo unspecified) | 5.18 |
| NC(=O)CN1CCN(S(=O)(=O)N2CCCC2c2ccco2)CC1 (stereo unspecified) | -3.48 |
| CN(CCC#N)C(=O)CN1CCCN(Cc2noc(C3CC3)n2)CC1 | 6.39 |
| CCCc1cc(N(CCOC)CC(F)F)n2ncnc2n1 | 4.81 |
| CCc1oc(C(=O)OC)cc1Cn1cccc(C(F)(F)F)c1=O | -2.13 |
| CNC(=O)NC(=O)C(NCc1ccccc1)c1ccccc1 (stereo unspecified) | -52.9 |
| CN(CCCNC(=O)C1CCc2cn[nH]c2C1)c1ccccc1 (stereo unspecified) | -5.19 |
| CN(Cc1ccncc1)C(=O)Nc1cnn(CC(N)=O)c1 | -3.07 |
| CCNC(=O)NCc1ccc(CN2CCCC(C)C2)cc1 (stereo unspecified) | -5.03 |
| CC(SCC(=O)NC(N)=O)c1ccccc1F (stereo unspecified) | 2.96 |
| COCCn1cc(C(=O)N2CCCC2c2ccccc2C)ccc1=O (stereo unspecified) | 7.69 |
| Cc1[nH]ncc1CCCNC(=O)Nc1ccccc1 | -2.2 |
| Cc1cc(N2CCN(C(=O)c3cc(Cl)c[nH]3)CC2)nc(C(C)C)n1 | 3.49 |
| Cc1ccc(CNCc2c(C(C)C)nn(C)c2N2CCOCC2)s1 | -3.03 |
| CC(C)C(=O)Nc1ccc(Sc2nncn2C)c(Cl)c1 | -1.18 |
| CCc1ccc(C(=O)O)cc1S(=O)(=O)N(C)c1cccc(C#N)c1 | -2.08 |

| SMILES | cytotoxicity at 10 µM [%] |
| --- | --- |
| CC(C)N(C)C(=O)c1ccc(Cl)c(NC(=O)COCC2CC2)c1 | 6.14 |
| Cc1ccccc1-n1cnc(Cl)c1C(=O)O | -4.11 |
| CN(Cc1nnc(-c2ccco2)o1)Cc1nc2c(s1)CCCC2 | 1.13 |
| COc1ccc(C(C)N2CCC(C(=O)N(C)C)CC2)cc1Cl (stereo unspecified) | -52.5 |
| CC(CN(C)C(=O)c1cn(C)nc1-c1ccc(F)cc1F)C(=O)O (stereo unspecified) | 0.184 |
| Cc1nncn1CCNC(=O)C(C)(C)c1cccc(Cl)c1 | 8.55 |
| N#Cc1cccc(CS(=O)(=O)NCCC(O)c2ccccc2)c1 (stereo unspecified) | 0.692 |
| COCCC(=O)N1C[C@H]2CCC[C@@]2(COC)C1 | 6.75 |
| CC(C)N(C)Cc1nnc2n1CCCN(c1cnccn1)C2 | 0.0861 |
| O=C(CC1CC1)N1C[C@H]2CCN[C@H]2C1 | 5.75 |
| Cc1ccc(S(=O)(=O)NCC2COCc3c(C)nnn3C2)cc1F (stereo unspecified) | -4.55 |
| CS(=O)(=O)NCc1cc(-c2cc(F)cc(F)c2)nc(N2CC[C@H](O)C2)n1 | -9.58 |
| Cc1nc(CN2CCCCC2CCc2cccs2)co1 (stereo unspecified) | -2.36 |
| CS(=O)(=O)N1CCC2(CC1)c1ccccc1[C@@H](N1CCSCC1)[C@@H]2O | -9.71 |
| CC(C)C1CN(S(C)(=O)=O)CCCN1Cc1ccc(F)cc1 (stereo unspecified) | 1.81 |
| Cc1ncoc1C(=O)N1CCOC(CC2CCCCC2)C1 (stereo unspecified) | -1.33 |
| CCOc1c(CNC2CSCCSC2)cccc1OC | 10.8 |
| Cc1nn(C)c(C)c1-c1ccnc(N2CCCN(CC(C)C)CC2)n1 | 5.78 |
| Cc1cnc(C(=O)NCC2CCOc3ccccc3C2)cn1 (stereo unspecified) | 5.06 |
| COCCCN1C(=O)CC[C@H]2CN(c3cc(C(N)=O)ccn3)CC[C@H]21 | 4.12 |
| Cc1ccsc1C(=O)N1C[C@@H](C(=O)O)[C@H](C(C)C)C1 | 9.42 |
| CCC(CC)CN(C)Cc1nc(-c2ccccc2NS(C)(=O)=O)oc1C | -7.69 |
| OC1CCN(C2CCN(c3ccc(Cn4ccnc4)cn3)CC2)CC1 | -2.05 |

| SMILES | cytotoxicity at 10 µM [%] |
| --- | --- |
| CCOc1ccc(-c2c(-c3ccccc3)ncn2C2CCNC2)cn1 (stereo unspecified) | -51.9 |
| CN1CC2(CCN(c3nc(N)nc4c3CCNC4)CC2)OC1=O | -5.66 |
| CCc1nc(C)c(C2CC(=O)Nc3c2c(-c2ccccn2)nn3C)[nH]1 (stereo unspecified) | -6.37 |
| C[C@@H]1CN(c2ccc(C#N)cn2)CC[C@@]1(O)C1CCOCC1 | -1.5 |
| NC(=O)c1cncc(Oc2cccc(CN3CCCC3)c2Cl)n1 | -3.47 |
| CC(=O)c1ccccc1-c1nc(CC2CCN(C)CC2)no1 | -17.5 |
| CCc1ccc2occ(CC(=O)N3CCC4(CCCN(C)C4=O)C3)c2c1 (stereo unspecified) | -14.5 |
| CS(=O)(=O)NCCNc1ncnc2cccc(F)c12 | 3.17 |
| CNc1ncc(CN(C)c2nc(C3CCCC3)nc3c2cnn3C)cn1 | 24.1 |
| COCCCC1(CO)CCCN(C(=O)c2cnc(C3CC3)nc2)C1 (stereo unspecified) | -39.7 |
| O=C1CCC(=O)N1c1nn(Cc2c(F)cccc2Cl)cc1Cl | -11.3 |
| CCc1nccn1-c1cncc(C2CCCN2Cc2cccnc2)n1 (stereo unspecified) | 5.82 |
| CC(=O)N(C)CCCc1cc(-c2ccccc2)no1 | -7.16 |
| CC(NC(=O)NCCCn1cncn1)c1ccc(C#N)cc1 (stereo unspecified) | -2.6 |
| CC(C)c1ncc2c(n1)CN(Cc1nnc(Cc3ccccc3)o1)CC2 | -12.6 |
| COC(=O)NCC(=O)NCc1nn(-c2ccccc2)c2c1CCC2 | -7.72 |
| Cc1csc(N2CCN(C(=O)C3(C#N)CCCCC3)CC2)n1 | -8.45 |
| CCC(C)(C)NC(=O)Cn1nc(C)nc1-c1cccc(C)c1 | -8.44 |
| CC(C)Cc1cc(NC(=O)c2ccc[nH]2)n(C)n1 | -6.56 |
| Cc1cc(C)n(CC2CCCN2CCCS(N)(=O)=O)n1 (stereo unspecified) | -4.1 |
| CN1CCN(c2cc(CNC(=O)c3ccc(=O)[nH]n3)ccn2)CC1 | -15 |
| Cc1ccccc1-c1cc(C(=O)N2CCn3c(C)nnc3C2)[nH]n1 | -5.82 |
| CCOc1ccccc1C(CC(=O)Nc1ccc(C)cn1)NC(C)=O (stereo unspecified) | -10.7 |

| SMILES | cytotoxicity at 10 µM [%] |
| --- | --- |
| Cn1cc(C2CCCN2C(=O)CCCOCc2ccccc2)cn1 (stereo unspecified) | -10.2 |
| CC(C)N(CC(N)=O)Cc1csc(Cc2ccccc2)n1 | -2.32 |
| Cn1cnc2c1CCN(CCCOc1ccc(C#N)cc1)C2 | -12.4 |
| CCN1CCC(NC(=O)CN2CCc3c(nc(C4CC4)n3C)C2)CC1 | -10.2 |
| CCc1ncc2c(n1)CN(CC(=O)Nc1nnc(C)s1)CC2 | 2.94 |
| Cc1noc(C)c1C(=O)NCc1ccc(N2CCOC(C)C2)nc1 (stereo unspecified) | -3.46 |
| Cc1cc(CN(C)C(=O)c2ccnc(N(C)C)c2)no1 | 5.46 |
| Cc1nc(C)n(CC2CCCN2Cc2nc3ccccc3n2C)n1 (stereo unspecified) | -2.21 |
| Cc1cnn(CC2CN(CC(=O)NCc3ccccn3)CCO2)c1 (stereo unspecified) | -5.8 |
| COc1ccccc1CN1CCCCC1c1n[nH]cc1-c1cc(C)no1 (stereo unspecified) | 13.6 |
| COc1cccc2c(C)c(C(=O)N3CCNCC3C(N)=O)[nH]c12 (stereo unspecified) | 1.67 |
| c1coc(CN2C[C@@H]3CN(Cc4ccoc4)CCO[C@@H]3C2)c1 | -3.87 |
| Cn1cccc1CN1CCC2(CC1)CC(Oc1cccnc1)C2 | 13.4 |
| c1cn(-c2cnc(C3CCCNC3)cn2)cn1 (stereo unspecified) | -25.2 |
| Cc1cc2c(=O)n3c(nc2s1)CCN(Cc1cnn(C)c1C)CC3 | 3.06 |
| Cc1cc(C(=O)N2CCO[C@H]3[C@H](OCCN(C)C)CC[C@@H]32)c(C)[nH]1 | 7.07 |
| COc1cccc(CCN2C[C@H]3CCNCC[C@H]3S2(=O)=O)c1 | -8.35 |
| NCC1CCC(C(NC(=O)c2ccccn2)c2ccccn2)CC1 (stereo unspecified) | 2 |
| Cc1ccc(CN2C[C@@H]3CC[C@H]2CN(Cc2[nH]cnc2C)C3)o1 | -6.81 |
